Experiments:
[1] = biological target: T1, Proteinase-activated receptor 1 (Homo sapiens, UniProt P25116); assay: Displacement of [3H]haTRAP from PAR1 in human platelet membranes after 60 mins by scintillation counting analysis; type: cell membranes
T1 sequence (P25116 whole entry): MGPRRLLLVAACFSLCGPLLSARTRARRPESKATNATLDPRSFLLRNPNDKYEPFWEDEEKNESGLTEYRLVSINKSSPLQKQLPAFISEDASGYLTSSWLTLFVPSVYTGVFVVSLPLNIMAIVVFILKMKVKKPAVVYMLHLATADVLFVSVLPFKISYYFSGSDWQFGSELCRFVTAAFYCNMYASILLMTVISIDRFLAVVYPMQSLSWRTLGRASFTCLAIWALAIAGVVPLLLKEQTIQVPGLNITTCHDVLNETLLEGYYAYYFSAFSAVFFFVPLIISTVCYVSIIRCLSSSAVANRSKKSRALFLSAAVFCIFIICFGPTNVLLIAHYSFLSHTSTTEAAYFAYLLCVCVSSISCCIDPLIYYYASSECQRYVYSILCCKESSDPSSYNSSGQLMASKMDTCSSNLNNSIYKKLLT
Procedure, shortened: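 Radioligand binding to PAR1 using a tritiated peptide ligand, phenylalanine-arginine-cyclohexylalanine-homoarginine-[³H]-tyrosine-NH₂, reported as IC50. Each value is the average of three measurements. Racemic mixtures were tested without separation. Vorapaxar, synthesized in-house, was included as the reference standard.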

[2] = Cytotoxicity against human HepG2 cells assessed as ATP contents at 30 uM after 24 hrs relative to control; type: cell-based; conditions: read-out: Activity
Procedure, shortened: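 HepG2 cells were exposed to compound at 30 μM. Cellular ATP content was measured 24 h after compound addition and expressed as % of vehicle-treated control.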

[3] = Metabolic stability in human liver microsomes assessed as time when 50% of compound remains; type: ADME; conditions: read-out: Time
[4] = Metabolic stability in rat liver microsomes assessed as time when 50% of compound remains; type: ADME; conditions: read-out: Time

| Compound | IC50 [1] [nM] | half-life [3] [min] | half-life [4] [min] | viability at 24 h, 30 µM [2] [%] |
| --- | --- | --- | --- | --- |
| OC1C[C@@H]2CCCC[C@@H]2[C@H]1/C=C/c1ccc(-c2cccc(F)c2)cn1 (mixture of isomers) | 220 |  |  |  |
| CS(=O)(=O)OC1C[C@@H]2CCCC[C@@H]2[C@H]1/C=C/c1ccc(-c2cccc(F)c2)cn1 (mixture of isomers) | 6.4 | 3.5 | 6.5 | 94 |
| COC(=O)NC1C[C@@H]2CCCC[C@@H]2[C@H]1/C=C/c1ccc(-c2cccc(F)c2)cn1 (mixture of isomers) | 980 |  |  |  |
| CC(C)(C)OC(=O)NC1C[C@@H]2CCCC[C@@H]2[C@H]1/C=C/c1ccc(-c2cccc(F)c2)cn1 (mixture of isomers) | 7800 |  |  |  |
| CN(C1C[C@@H]2CCCC[C@@H]2[C@H]1/C=C/c1ccc(-c2cccc(F)c2)cn1)S(C)(=O)=O (mixture of isomers) | 1.3 | 2.5 | 2.2 | 95 |
| O=C1NCC2(C[C@@H]3CCCC[C@@H]3[C@H]2/C=C/c2ccc(-c3cccc(F)c3)cn2)O1 (mixture of isomers) | 8.6 | 4.4 | 6.7 | 101 |
| CC(=O)OC1C[C@@H]2CCCC[C@@H]2[C@H]1/C=C/c1ccc(-c2cccc(F)c2)cn1 (mixture of isomers) | 67 |  |  |  |
| NC1C[C@@H]2CCCC[C@@H]2[C@H]1/C=C/c1ccc(-c2cccc(F)c2)cn1 (mixture of isomers) | 230 |  |  |  |
| CS(=O)(=O)NC1C[C@@H]2CCCC[C@@H]2[C@H]1/C=C/c1ccc(-c2cccc(F)c2)cn1 (mixture of isomers) | 50 | 273 | 105 |  |
| CC1(OC(N)=O)C[C@@H]2CCCC[C@@H]2[C@H]1/C=C/c1ccc(-c2cccc(F)c2)cn1 (mixture of isomers) | 2.7 | 4.3 | 5.8 | 99 |
| Fc1cccc(-c2ccc(/C=C/[C@@H]3[C@H]4CCCC[C@H]4CC34OCCO4)nc2)c1 (racemic) | 26 | 4.5 | 3.4 | 97 |

The remaining molecules from weak to strong by IC50 [1], led by results:

| IC50 [1] [nM] | half-life [3] [min] | half-life [4] [min] | Compound | viability at 24 h, 30 µM [2] [%] |
| --- | --- | --- | --- | --- |
| 2100 |  |  | Fc1cccc(-c2ccc(/C=C/[C@H]3[C@H]4CCCC[C@H]4CC34OCCO4)nc2)c1 (racemic) |  |
| 2000 |  |  | CCOC(=O)NC1C[C@@H]2CCCC[C@@H]2[C@H]1/C=C/c1ccc(-c2cccc(F)c2)cn1 (mixture of isomers) |  |
| 1100 |  |  | O=C1C[C@@H]2CCCC[C@@H]2[C@H]1/C=C/c1ccc(-c2cccc(F)c2)cn1 (racemic) |  |
| 470 |  |  | Fc1cccc(-c2ccc(/C=C/[C@@H]3[C@H]4CCCC[C@@H]4CC34OCCO4)nc2)c1 (racemic) |  |
| 360 |  |  | O=C(Nc1ccccc1)OC1C[C@@H]2CCCC[C@@H]2[C@H]1/C=C/c1ccc(-c2cccc(F)c2)cn1 (mixture of isomers) |  |
| 280 |  |  | Fc1cccc(-c2ccc(/C=C/[C@H]3C(OCc4ccccc4)C[C@@H]4CCCC[C@@H]43)nc2)c1 (mixture of isomers) |  |
| 230 |  |  | O=C(NC1C[C@@H]2CCCC[C@@H]2[C@H]1/C=C/c1ccc(-c2cccc(F)c2)cn1)C1CC1 (mixture of isomers) |  |
| 120 |  |  | CN(C)C(=S)OC1C[C@@H]2CCCC[C@@H]2[C@H]1/C=C/c1ccc(-c2cccc(F)c2)cn1 (mixture of isomers) |  |
| 67 |  |  | COC1C[C@@H]2CCCC[C@@H]2[C@H]1/C=C/c1ccc(-c2cccc(F)c2)cn1 (mixture of isomers) |  |
| 53 |  |  | CC(=O)NC1C[C@@H]2CCCC[C@@H]2[C@H]1/C=C/c1ccc(-c2cccc(F)c2)cn1 (mixture of isomers) |  |
| 43 |  |  | COC1(C)C[C@@H]2CCCC[C@@H]2[C@H]1/C=C/c1ccc(-c2cccc(F)c2)cn1 (mixture of isomers) |  |
| 33 |  |  | CC1(O)C[C@@H]2CCCC[C@@H]2[C@H]1/C=C/c1ccc(-c2cccc(F)c2)cn1 (mixture of isomers) |  |
| 5.4 | 5.6 | 5.2 | CC(=O)N(C)C1C[C@@H]2CCCC[C@@H]2[C@H]1/C=C/c1ccc(-c2cccc(F)c2)cn1 (mixture of isomers) | 98 |
| 1.1 | 83.2 | 32.4 | CCOC(=O)N[C@@H]1CC[C@@H]2[C@@H](C1)C[C@H]1C(=O)O[C@H](C)[C@H]1[C@H]2/C=C/c1ccc(-c2cccc(F)c2)cn1 [VORAPAXAR] | 102 |

— ChEMBL document CHEMBL3091395, “Discovery of Octahydroindenes as PAR1 Antagonists” (ACS Med Chem Lett, 2013)
